Assay results: ChEMBL document CHEMBL2424619, “Small-molecule ligands of methyl-lysine binding proteins: optimization of selectivity for L3MBTL3” (J Med Chem, 2013)

Key:
[1] = target: T1, Lethal(3)malignant brain tumor-like protein 3 (Homo sapiens, UniProt Q96JM7); assay: Inhibition of L3MBTL3 (unknown origin) after 30 mins by AlphaScreen assay
T1 sequence (Q96JM7 whole entry): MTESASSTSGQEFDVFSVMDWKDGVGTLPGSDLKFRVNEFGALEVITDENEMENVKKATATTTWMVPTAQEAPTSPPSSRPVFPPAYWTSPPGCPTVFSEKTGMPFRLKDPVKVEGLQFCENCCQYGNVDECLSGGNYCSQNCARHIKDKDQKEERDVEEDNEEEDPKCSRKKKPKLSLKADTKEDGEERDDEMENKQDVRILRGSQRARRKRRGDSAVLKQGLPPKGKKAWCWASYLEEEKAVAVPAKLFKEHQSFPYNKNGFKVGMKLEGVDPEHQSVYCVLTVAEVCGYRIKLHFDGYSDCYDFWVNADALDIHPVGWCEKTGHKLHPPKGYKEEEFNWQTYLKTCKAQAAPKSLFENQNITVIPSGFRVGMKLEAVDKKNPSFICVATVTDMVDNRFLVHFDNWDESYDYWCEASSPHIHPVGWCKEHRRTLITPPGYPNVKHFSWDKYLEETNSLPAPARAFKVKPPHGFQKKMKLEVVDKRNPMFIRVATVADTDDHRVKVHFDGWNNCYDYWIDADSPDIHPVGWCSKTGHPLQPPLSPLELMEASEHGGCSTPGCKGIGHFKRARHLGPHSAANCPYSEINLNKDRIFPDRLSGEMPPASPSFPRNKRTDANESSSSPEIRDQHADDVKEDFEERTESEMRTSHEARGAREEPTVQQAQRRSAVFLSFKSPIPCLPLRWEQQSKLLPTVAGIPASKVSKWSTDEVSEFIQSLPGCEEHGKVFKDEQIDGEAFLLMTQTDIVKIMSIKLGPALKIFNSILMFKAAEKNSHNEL
Summary of the method: (§1)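 AlphaScreen competition with histone peptide. Compounds in 3-fold, 10-point dilutions, top 10 or 30 μM; buffer 20 mM Tris pH 8.0, 25 mM NaCl, 2 mM DTT, 0.05% Tween-20. Protein-peptide mix 30 min RT, then streptavidin donor plus nickel-chelate acceptor beads (GST acceptor beads for GST-tagged PHF23, JARID1A) 30 min RT dark. Protein-free His6-biotin peptide counterscreen.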

[2] = target: TP53-binding protein 1 (Homo sapiens, UniProt Q12888); assay: Inhibition of 53BP1 (unknown origin) after 30 mins by AlphaScreen assay
Chain of TP53-binding protein 1 (Q12888 whole entry): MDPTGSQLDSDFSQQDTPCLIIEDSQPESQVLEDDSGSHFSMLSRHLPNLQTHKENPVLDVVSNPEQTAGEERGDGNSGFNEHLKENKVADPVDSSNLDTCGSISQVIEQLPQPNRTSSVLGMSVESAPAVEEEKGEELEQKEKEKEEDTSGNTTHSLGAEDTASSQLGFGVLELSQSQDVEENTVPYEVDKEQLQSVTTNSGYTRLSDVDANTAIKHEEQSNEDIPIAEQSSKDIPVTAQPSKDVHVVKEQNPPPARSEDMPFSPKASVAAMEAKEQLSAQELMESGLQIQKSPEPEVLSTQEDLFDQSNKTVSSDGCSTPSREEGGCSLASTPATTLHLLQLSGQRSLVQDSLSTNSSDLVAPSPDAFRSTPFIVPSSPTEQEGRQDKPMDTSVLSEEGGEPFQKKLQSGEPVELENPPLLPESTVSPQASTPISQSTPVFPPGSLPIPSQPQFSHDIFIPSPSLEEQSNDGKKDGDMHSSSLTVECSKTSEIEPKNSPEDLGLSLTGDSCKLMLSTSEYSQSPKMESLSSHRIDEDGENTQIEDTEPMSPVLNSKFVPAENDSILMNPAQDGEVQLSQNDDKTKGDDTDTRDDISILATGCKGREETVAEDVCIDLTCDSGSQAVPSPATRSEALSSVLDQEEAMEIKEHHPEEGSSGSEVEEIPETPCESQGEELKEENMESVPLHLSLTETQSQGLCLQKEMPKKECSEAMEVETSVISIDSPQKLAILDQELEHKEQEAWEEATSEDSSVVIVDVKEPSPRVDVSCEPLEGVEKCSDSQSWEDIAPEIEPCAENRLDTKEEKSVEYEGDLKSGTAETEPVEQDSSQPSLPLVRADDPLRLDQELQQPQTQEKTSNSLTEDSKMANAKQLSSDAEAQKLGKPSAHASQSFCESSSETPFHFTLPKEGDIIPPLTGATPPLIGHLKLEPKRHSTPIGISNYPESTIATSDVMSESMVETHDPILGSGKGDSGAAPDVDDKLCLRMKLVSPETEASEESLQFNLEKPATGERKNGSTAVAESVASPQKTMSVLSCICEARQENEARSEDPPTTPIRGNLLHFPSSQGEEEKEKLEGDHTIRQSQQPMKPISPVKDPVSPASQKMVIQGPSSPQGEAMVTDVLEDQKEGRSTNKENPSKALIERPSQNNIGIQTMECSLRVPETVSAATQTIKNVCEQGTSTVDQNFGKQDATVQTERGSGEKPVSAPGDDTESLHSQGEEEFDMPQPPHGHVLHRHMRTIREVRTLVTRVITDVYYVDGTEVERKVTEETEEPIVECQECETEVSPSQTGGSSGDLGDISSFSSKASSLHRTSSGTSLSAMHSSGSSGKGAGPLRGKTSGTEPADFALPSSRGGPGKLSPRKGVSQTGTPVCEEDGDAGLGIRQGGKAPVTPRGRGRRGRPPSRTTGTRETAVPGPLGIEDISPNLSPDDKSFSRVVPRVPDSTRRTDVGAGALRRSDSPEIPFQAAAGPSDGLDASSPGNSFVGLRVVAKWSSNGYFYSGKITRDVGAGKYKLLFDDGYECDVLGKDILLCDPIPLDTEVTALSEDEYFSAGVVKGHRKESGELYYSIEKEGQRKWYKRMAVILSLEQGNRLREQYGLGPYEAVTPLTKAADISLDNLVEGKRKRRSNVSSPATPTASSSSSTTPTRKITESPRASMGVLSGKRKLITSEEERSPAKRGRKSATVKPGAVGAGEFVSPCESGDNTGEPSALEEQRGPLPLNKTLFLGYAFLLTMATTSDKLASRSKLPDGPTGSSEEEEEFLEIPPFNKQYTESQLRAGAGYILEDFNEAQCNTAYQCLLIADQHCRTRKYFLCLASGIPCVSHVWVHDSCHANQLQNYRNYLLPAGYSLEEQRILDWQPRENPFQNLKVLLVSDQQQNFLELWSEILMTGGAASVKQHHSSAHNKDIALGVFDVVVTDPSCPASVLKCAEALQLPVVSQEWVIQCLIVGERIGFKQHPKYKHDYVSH
Summary of the method: as §1, with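 “dark. […]” for “dark.”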

[3] = target: T2, E3 ubiquitin-protein ligase UHRF1 (Homo sapiens, UniProt Q96T88); assay: Inhibition of UHRF1 (unknown origin) after 30 mins by AlphaScreen assay
T2 sequence (Q96T88 whole entry): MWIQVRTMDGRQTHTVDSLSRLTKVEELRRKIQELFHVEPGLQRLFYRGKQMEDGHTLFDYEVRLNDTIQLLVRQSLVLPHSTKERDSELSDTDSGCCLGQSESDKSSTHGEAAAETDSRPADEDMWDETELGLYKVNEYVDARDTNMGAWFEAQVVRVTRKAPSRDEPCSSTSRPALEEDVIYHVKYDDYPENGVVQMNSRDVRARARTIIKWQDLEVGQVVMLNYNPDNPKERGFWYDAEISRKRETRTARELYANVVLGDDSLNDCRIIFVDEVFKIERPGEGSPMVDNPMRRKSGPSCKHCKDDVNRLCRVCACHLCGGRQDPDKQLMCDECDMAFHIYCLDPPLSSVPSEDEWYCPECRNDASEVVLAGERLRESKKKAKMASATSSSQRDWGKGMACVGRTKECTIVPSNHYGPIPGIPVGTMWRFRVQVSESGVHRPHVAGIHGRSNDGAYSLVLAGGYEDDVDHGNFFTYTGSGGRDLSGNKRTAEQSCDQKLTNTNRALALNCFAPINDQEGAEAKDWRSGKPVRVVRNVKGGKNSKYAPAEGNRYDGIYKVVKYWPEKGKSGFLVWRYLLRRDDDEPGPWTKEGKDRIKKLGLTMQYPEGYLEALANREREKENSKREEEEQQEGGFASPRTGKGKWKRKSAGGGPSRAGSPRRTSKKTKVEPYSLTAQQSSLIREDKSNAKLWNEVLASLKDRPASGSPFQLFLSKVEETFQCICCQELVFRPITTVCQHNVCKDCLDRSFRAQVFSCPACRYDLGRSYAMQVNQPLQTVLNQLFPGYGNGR
Summary of the method: as §1, with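 “dark. […]” for “dark.”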

[4] = target: Lysine-specific demethylase 5A (Homo sapiens, UniProt P29375); assay: Inhibition of JARID1A (unknown origin) after 30 mins by AlphaScreen assay
Chain of Lysine-specific demethylase 5A (P29375 whole entry): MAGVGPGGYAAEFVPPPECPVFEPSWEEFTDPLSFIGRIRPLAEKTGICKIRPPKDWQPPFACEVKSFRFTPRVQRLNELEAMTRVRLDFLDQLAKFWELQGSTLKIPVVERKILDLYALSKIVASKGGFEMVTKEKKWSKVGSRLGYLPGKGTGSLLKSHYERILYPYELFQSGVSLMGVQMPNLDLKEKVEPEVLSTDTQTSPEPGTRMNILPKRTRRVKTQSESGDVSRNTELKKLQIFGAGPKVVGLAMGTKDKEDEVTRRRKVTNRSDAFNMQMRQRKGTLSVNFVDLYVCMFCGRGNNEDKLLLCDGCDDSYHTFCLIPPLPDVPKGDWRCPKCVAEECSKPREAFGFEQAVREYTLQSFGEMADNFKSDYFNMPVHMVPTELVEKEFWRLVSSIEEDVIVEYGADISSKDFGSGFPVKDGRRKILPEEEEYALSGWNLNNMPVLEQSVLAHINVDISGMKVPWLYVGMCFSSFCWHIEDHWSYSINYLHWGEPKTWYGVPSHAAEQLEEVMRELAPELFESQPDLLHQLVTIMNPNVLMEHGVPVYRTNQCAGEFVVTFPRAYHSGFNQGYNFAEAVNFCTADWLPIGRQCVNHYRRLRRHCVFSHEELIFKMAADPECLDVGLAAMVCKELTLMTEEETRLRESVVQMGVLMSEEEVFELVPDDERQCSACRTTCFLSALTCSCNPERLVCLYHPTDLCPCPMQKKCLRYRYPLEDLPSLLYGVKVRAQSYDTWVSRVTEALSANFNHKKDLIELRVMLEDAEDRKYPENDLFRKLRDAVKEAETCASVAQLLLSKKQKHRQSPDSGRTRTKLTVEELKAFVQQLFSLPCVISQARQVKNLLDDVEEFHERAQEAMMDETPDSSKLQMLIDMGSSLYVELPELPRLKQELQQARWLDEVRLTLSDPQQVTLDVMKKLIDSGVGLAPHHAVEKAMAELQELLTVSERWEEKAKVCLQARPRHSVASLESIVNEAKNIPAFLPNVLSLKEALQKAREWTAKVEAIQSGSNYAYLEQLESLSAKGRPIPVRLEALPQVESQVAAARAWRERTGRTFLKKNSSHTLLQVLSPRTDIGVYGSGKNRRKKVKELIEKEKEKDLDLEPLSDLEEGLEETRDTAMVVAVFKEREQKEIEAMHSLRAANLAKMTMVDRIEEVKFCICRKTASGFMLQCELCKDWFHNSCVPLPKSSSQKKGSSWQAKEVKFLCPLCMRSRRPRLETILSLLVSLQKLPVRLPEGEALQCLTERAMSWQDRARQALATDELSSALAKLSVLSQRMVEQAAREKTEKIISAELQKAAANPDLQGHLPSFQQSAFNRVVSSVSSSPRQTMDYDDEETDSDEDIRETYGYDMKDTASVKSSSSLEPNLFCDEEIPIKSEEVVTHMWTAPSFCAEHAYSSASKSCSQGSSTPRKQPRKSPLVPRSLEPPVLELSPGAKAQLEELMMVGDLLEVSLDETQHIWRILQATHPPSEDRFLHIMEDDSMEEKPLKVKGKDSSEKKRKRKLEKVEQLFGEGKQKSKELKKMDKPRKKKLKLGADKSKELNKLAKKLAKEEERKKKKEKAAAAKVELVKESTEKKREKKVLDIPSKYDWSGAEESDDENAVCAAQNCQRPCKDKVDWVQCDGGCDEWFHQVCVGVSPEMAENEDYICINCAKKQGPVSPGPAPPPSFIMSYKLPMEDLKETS
Summary of the method: as §1, with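 “dark. […]” for “dark.”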

[5] = target: PHD finger protein 23 (Homo sapiens, UniProt Q9BUL5); assay: Inhibition of PHF23 (unknown origin) after 30 mins by AlphaScreen assay; summary of the method: as §1
Chain of PHD finger protein 23 (Q9BUL5 whole entry, the tested form may be a part): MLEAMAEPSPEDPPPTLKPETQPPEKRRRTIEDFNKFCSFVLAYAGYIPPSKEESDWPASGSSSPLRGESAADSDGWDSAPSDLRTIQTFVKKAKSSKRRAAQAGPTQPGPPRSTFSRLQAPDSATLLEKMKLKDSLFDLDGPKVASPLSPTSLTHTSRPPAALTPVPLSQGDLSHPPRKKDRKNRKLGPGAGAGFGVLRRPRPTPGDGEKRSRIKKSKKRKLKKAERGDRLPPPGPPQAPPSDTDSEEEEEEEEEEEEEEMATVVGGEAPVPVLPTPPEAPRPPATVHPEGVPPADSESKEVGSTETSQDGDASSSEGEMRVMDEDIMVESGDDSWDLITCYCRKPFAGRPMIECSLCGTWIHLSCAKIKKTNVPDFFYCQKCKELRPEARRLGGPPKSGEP

[6] = target: MBT domain-containing protein 1 (Homo sapiens, UniProt Q05BQ5); assay: Inhibition of MBTD1 (unknown origin) after 30 mins by AlphaScreen assay; summary of the method: as §1
Chain of MBT domain-containing protein 1 (Q05BQ5 whole entry, the tested form may be a part): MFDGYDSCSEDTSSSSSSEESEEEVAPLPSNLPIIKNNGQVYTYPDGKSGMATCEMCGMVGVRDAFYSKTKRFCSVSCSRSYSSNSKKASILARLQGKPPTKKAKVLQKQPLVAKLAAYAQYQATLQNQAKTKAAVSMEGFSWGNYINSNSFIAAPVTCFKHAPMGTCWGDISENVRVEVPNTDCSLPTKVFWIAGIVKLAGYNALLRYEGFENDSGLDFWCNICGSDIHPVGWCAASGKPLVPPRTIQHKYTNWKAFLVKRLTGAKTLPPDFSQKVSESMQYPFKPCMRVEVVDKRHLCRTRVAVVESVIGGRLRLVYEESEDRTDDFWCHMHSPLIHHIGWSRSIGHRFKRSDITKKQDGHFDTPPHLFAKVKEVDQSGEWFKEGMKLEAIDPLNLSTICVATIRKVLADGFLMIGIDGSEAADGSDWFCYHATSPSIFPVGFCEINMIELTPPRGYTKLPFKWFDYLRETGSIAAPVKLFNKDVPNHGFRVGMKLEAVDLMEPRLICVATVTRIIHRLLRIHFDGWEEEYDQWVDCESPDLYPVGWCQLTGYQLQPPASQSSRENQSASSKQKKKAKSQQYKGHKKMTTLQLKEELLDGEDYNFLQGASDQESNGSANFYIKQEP

[7] = target: T3, Chromobox protein homolog 7 (Homo sapiens, UniProt O95931); assay: Inhibition of CBX7 (unknown origin) after 30 mins by AlphaScreen assay; summary of the method: as §1
T3 sequence (O95931 whole entry): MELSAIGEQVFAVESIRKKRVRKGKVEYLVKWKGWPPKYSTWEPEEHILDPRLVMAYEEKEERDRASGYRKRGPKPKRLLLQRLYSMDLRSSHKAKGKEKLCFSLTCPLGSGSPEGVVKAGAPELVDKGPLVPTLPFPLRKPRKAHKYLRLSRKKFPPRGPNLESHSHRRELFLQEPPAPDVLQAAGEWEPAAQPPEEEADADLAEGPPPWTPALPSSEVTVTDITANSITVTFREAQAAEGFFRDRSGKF

[8] = target: T4, Scm-like with four MBT domains protein 1 (Homo sapiens, UniProt Q9UHJ3); assay: Inhibition of SFMBT1 (unknown origin) after 30 mins by AlphaScreen assay
T4 sequence (Q9UHJ3 whole entry): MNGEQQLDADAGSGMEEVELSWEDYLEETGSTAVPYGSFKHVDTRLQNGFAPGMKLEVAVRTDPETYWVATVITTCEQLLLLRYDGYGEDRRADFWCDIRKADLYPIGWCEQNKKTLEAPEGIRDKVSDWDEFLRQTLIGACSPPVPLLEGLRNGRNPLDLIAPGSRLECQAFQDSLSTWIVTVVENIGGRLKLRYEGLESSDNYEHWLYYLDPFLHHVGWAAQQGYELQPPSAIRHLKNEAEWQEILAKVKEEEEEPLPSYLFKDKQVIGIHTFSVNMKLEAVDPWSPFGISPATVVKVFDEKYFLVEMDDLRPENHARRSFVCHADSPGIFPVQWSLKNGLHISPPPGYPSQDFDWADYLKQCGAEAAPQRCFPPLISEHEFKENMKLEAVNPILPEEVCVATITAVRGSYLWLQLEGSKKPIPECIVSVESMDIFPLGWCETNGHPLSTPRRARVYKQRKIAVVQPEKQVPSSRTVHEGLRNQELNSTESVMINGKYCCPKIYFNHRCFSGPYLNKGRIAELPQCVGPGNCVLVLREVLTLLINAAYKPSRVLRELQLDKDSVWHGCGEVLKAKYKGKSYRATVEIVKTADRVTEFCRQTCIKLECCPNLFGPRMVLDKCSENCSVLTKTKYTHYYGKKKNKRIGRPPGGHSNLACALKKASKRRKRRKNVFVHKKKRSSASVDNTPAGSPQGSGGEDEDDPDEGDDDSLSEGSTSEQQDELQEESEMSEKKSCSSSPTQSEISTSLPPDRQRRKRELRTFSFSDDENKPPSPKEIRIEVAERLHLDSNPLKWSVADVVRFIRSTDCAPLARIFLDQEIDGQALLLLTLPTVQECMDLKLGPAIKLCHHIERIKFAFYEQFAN
Summary of the method: as §1, with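 “dark. […]” for “dark.”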

[9] = target: T5, Lethal(3)malignant brain tumor-like protein 4 (Homo sapiens, UniProt Q8NA19); assay: Inhibition of L3MBTL4 (unknown origin) after 30 mins by AlphaScreen assay; summary of the method: as §1
T5 sequence (Q8NA19 whole entry): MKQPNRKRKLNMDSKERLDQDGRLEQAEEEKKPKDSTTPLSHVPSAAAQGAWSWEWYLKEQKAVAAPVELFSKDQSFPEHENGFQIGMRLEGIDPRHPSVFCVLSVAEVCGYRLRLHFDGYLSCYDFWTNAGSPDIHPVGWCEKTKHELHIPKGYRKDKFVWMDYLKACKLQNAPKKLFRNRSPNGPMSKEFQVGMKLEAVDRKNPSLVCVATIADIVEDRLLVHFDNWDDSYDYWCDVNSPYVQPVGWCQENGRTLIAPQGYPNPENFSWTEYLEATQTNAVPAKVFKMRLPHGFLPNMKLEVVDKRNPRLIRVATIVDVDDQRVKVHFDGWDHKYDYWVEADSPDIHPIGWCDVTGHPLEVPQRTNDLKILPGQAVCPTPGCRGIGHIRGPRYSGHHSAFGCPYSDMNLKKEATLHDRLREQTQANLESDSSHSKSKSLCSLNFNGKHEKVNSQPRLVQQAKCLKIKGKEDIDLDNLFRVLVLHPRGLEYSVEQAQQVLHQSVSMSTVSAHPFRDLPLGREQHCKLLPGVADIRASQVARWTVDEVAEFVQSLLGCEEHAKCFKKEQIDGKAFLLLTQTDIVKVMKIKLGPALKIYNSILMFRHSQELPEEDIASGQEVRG

[10] = system: HEK-293T; assay: Cytotoxicity against HEK293T/17 cells assessed as cell viability up to 100 uM after 24 hrs by CellTiter-Glo luminescence assay; type: cell-based; settings: human
Summary of the method: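 Cell viability by CellTiter-Glo luminescence, compound tested up to 100 μM.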

Compound | IC50 [1] [µM] | IC50 [2] [µM] | IC50 [3] [µM] | further results
CCN1Cc2ccc(NC(=O)c3cccc(Br)c3)cc2C1 | 1.2 | – | – | –
O=C(c1cccc(Br)c1)N1CC2CCC(C1)C2N1CCCC1 (centres undefined) | 3.2 | – | – | –
O=C(c1cccc(Br)c1)N1CCC(N2CCCC2)CC1 | 4.1 | – | – | –
O=C(c1ccc(C(=O)N2CCN(C3CCCC3)CC2)cc1)N1CCC(N2CCCC2)CC1 | – | > 10 | > 10 | –
O=C(c1ccc(C(=O)N2CCC(N3CCCC3)CC2)cc1)N1CCC(N2CCCC2)CC1 | – | > 10 | > 10 | IC50 [4]: > 10 µM; IC50 [5]: > 10 µM; IC50 [6]: > 10 µM; IC50 [7]: > 10 µM; IC50 [8]: > 10 µM; IC50 [9]: > 10 µM; Activity [10]: Non-toxic
